{"data": "Experimental data of several laboratories", "target": "1-phosphatidylinositol 3-phosphate 5-kinase (PIKFYVE, Homo sapiens, UniProt Q9Y2I7)", "note": "Each line is one published result; the experiments were not run side by side."}
{"SMILES": "CN(C)c1nccc(-c2cnn3ncccc23)n1", "effect on": "binding", "tested at": "1 µM", "remaining binding [%]": 100}
{"SMILES": "COc1cccc(CNC(=O)c2nc3scc(COCc4ccc(C(=O)O)cc4)c3c(=O)[nH]2)c1", "effect on": "cell-free assay", "technique": "competition with immobilised ligand", "tested at": "1 µM", "remaining binding [%]": 100}
{"SMILES": "N[C@@H]1CCN(c2nccc(-c3cnn4ncccc34)n2)C1", "effect on": "binding", "tested at": "1 µM", "remaining binding [%]": 78}
{"SMILES": "CO[C@H]1CC[C@H](CNc2ccc(S(=O)(=O)NC(=O)c3ccc(N4CCN(CC5=C(c6ccc(Cl)cc6)CC(C)(C)CC5)CC4)cc3Oc3cnc4[nH]ccc4c3)cc2[N+](=O)[O-])CC1", "effect on": "cell-free assay", "technique": "competition with immobilised ligand", "tested at": "1 µM", "remaining binding [%]": 89}
{"SMILES": "CNC(=O)[C@@H]1CC[C@@H](n2c(-c3ccc4cnccc4c3)nc3ccc(C(=O)NCc4cccc(C(N)=O)c4)cc32)C1", "effect on": "binding", "technique": "competition with immobilised ligand", "tested at": "1 µM", "remaining binding [%]": 14}
{"SMILES": "O=C(NCCCN1CCOCC1)c1ccc(Nc2ncc(Cl)c(-c3ccc(Cl)s3)n2)cc1", "effect on": "binding", "technique": "competition with immobilised ligand", "tested at": "1 µM", "remaining binding [%]": 53}
{"SMILES": "FC(F)(F)Oc1cccc(-c2cnc3ccc(-c4ccncc4)nn23)c1", "effect on": "cell-free assay", "technique": "competition with immobilised ligand", "tested at": "5 µM", "remaining binding [%]": 2.4}
{"SMILES": "Nc1ncc2c(n1)-c1c([nH]c3ccc(C#CC4CC4)cc13)CCCC2", "effect on": "binding", "technique": "competition with immobilised ligand", "tested at": "1 µM", "remaining binding [%]": 9.8}
{"SMILES": "CN([C@@H]1CCc2c(CC(=O)O)c3ccccc3n2C1)S(=O)(=O)c1ccc(F)cc1", "effect on": "cell-free assay", "technique": "competition with immobilised ligand", "tested at": "1 µM", "remaining binding [%]": 100}
{"SMILES": "CC1CCCN1c1nccc(-c2cnn3ncccc23)n1 (stereo not drawn)", "effect on": "binding", "tested at": "1 µM", "remaining binding [%]": 100}
{"SMILES": "CN1CCN(c2cnc3c(C4CCN(C(=O)c5ccc(OC(F)(F)F)cc5N)CC4)ncnc3c2)CC1", "effect on": "cell-free assay", "technique": "competition with immobilised ligand", "tested at": "1 µM", "remaining binding [%]": 98}
{"SMILES": "O=C(Nc1c[nH]nc1C(=O)NC1CCNCC1)c1cc(F)cc(F)c1", "effect on": "binding", "technique": "competition with immobilised ligand", "tested at": "1 µM", "remaining binding [%]": 86}
{"SMILES": "c1cnn2ncc(-c3ccnc(N4CCC45COC5)n3)c2c1", "effect on": "binding", "tested at": "1 µM", "remaining binding [%]": 92}
{"SMILES": "O=C(NCCCN1CCOCC1)c1ccc(Nc2nccc(-c3cc4ccccc4s3)n2)cc1", "effect on": "binding", "technique": "competition with immobilised ligand", "tested at": "1 µM", "remaining binding [%]": 0.3}
{"SMILES": "F[C@@H]1CCN(c2nccc(-c3cnn4ncccc34)n2)C1", "effect on": "binding", "tested at": "1 µM", "remaining binding [%]": 82}
{"SMILES": "Cc1cnc(Nc2ccc(C(=O)N3CCC(N4CCCC4)CC3)cc2)nc1-c1cc2ccccc2s1", "effect on": "binding", "technique": "competition with immobilised ligand", "tested at": "1 µM", "remaining binding [%]": 79}
{"SMILES": "CC(C)CC(=O)N1CCc2nc(-c3ccc(Br)cc3)nc(N(C)Cc3ccccc3)c2C1", "effect on": "cell-free assay", "technique": "competition with immobilised ligand", "tested at": "0.1 µM", "remaining binding [%]": 91}
{"SMILES": "C[C@@H]1CCN(c2nccc(-c3cnn4ncccc34)n2)C1", "effect on": "binding", "tested at": "1 µM", "remaining binding [%]": 99}
